What was measured:
NCI-H1299 = test: Apoptosis inducing activity in human H1299 cells by caspase activation assay; format: functional, cell-based
Outline: (§1)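 Cell-based caspase activation (apoptosis induction) HTS assay run in T47D breast and H1299 non-small-cell lung cancer cells; EC50 reported as mean ± SEM of three or more experiments.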

T47D [1] = test: Apoptosis inducing activity in human T47D cells by caspase activation assay; format: functional, cell-based; outline: as §1
T47D [2] = test: Growth inhibition of human T47D cells after 48 hrs; format: functional
Outline: (§2)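 Cells were exposed continuously to compound for 48 h at 37 °C in 96-well format. CellTiter-Glo reagent was added with agitation, then 10-15 min at room temperature before luminescence read-out.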

[3] = Growth inhibition of human H1299 cells after 48 hrs; format: functional; conditions: NCI-H1299, 48 h; outline: as §2
Tubulin = test: Inhibition of tubulin polymerization; format: protein-complex assay, Homo sapiens

EC50 (NCI-H1299)	EC50 (T47D [1])	GI50 (T47D [2])	Structure (SMILES)	GI50 [3]	IC50 (Tubulin)
130 nM	64 nM	–	COc1cc(C2C(C#N)=C(N)Oc3c2ccc2cnccc32)cc(I)c1OC (stereo not given)	–	–
25 nM	13 nM	57 nM	COc1cc(C2C(C#N)=C(N)Oc3c2ccc2[nH]ccc32)cc(Br)c1O (stereo not given)	71 nM	–
128 nM	64 nM	–	COc1cc(C2C(C#N)=C(N)Oc3c2ccc2ccccc32)cc(I)c1OC (stereo not given)	–	–
520 nM	190 nM	–	COc1cc(C2C(C#N)=C(N)Oc3c2ccc2c3CCCC2)cc(Br)c1OC (stereo not given)	–	–
96 nM	68 nM	–	N#CC1=C(N)Oc2c(ccc3[nH]ccc23)C1c1cccc([N+](=O)[O-])c1 (stereo not given)	–	–
53 nM	–	9 nM	COc1cc(C2C(C#N)=C(N)Oc3c2ccc2cc[nH]c32)cc(Br)c1OC (stereo not given)	6 nM	900 nM
150 nM	120 nM	–	N#CC1=C(N)Oc2c(ccc3cnccc23)C1c1cncc(Br)c1 (stereo not given)	–	–
94 nM	29 nM	–	COc1cc(C2C(C#N)=C(N)Oc3c2ccc2cccnc32)cc(Br)c1OC (stereo not given)	–	–
860 nM	460 nM	450 nM	COc1cc(C2C(C#N)=C(N)Oc3c2ccc2nccnc32)cc(Br)c1OC (stereo not given)	550 nM	–
57 nM	–	89 nM	COc1cc(C2C(C#N)=C(N)Oc3c2ccc2[nH]c(C)cc32)cc(Br)c1OC (stereo not given)	140 nM	–
77 nM	30 nM	–	COc1cc(C2C(C#N)=C(N)Oc3c2ccc2[nH]ccc32)cc(OC)c1OC (stereo not given)	–	–
440 nM	120 nM	–	COc1cc(C2C(C#N)=C(N)Oc3c2ccc2cnccc32)cc(OC)c1OC (stereo not given)	–	–
66 nM	52 nM	–	COc1cccc(C2C(C#N)=C(N)Oc3c2ccc2[nH]ccc32)c1 (stereo not given)	–	–
150 nM	61 nM	57 nM	COc1cc(C2C(C#N)=C(N)Oc3c2ccc2cnccc32)cc(Br)c1OC (stereo not given)	71 nM	–
93 nM	73 nM	–	COc1cc(C2C(C#N)=C(N)Oc3c2ccc2ccccc32)cc(Br)c1OC (stereo not given)	–	–
140 nM	88 nM	–	COc1cccc(C2C(C#N)=C(N)Oc3c2ccc2cc[nH]c32)c1 (stereo not given)	–	–
65 nM	13 nM	73 nM	Cc1cncc(C2C(C#N)=C(N)Oc3c2ccc2[nH]ccc32)c1 (stereo not given)	100 nM	–
22 nM	160 nM	–	COc1cc(C2C(C#N)=C(N)Oc3c2ccc2ncccc32)cc(OC)c1OC (stereo not given)	–	–
190 nM	110 nM	–	N#CC1=C(N)Oc2c(ccc3[nH]ccc23)C1c1cccnc1 (stereo not given)	–	–
30 nM	16 nM	–	COc1cncc(C2C(C#N)=C(N)Oc3c2ccc2[nH]ccc32)c1 (stereo not given)	–	–
59 nM	31 nM	–	COc1cc(OC)cc(C2C(C#N)=C(N)Oc3c2ccc2cc[nH]c32)c1 (stereo not given)	–	–
130 nM	120 nM	–	N#CC1=C(N)Oc2c(ccc3cc[nH]c23)C1c1cccc(C#N)c1 (stereo not given)	–	–
180 nM	72 nM	–	COc1cc(C2C(C#N)=C(N)Oc3c2ccc2cc[nH]c32)cc(OC)c1OC (stereo not given)	–	–
–	–	150 nM	COc1cc(C2C(C#N)=C(N)Oc3c2ccc(N)c3N)cc(Br)c1OC (stereo not given)	31 nM	–
430 nM	–	–	N#CC1=C(N)Oc2c(ccc3[nH]ccc23)C1c1ccccc1 (stereo not given)	–	–
290 nM	230 nM	–	Cc1cncc(C2C(C#N)=C(N)Oc3c2ccc2cnccc32)c1 (stereo not given)	–	–
2720 nM	2120 nM	–	COc1cc(C2C(C#N)=C(N)Oc3c2ccc2nc(C)c(C)nc32)cc(Br)c1OC (stereo not given)	–	–
80 nM	35 nM	70 nM	COc1cc(C2C(C#N)=C(N)Oc3c2ccc2cc[nH]c32)cc(Br)c1O (stereo not given)	70 nM	–
120 nM	30 nM	–	COc1cc(OC)cc(C2C(C#N)=C(N)Oc3c2ccc2[nH]ccc32)c1 (stereo not given)	–	–
43 nM	43 nM	–	N#CC1=C(N)Oc2c(ccc3[nH]ccc23)C1c1cccc(C#N)c1 (stereo not given)	–	–

Structure (SMILES)	EC50 (NCI-H1299)	EC50 (T47D [1])	GI50 (T47D [2])	GI50 [3]	IC50 (Tubulin)
COc1cc(C2C(C#N)=C(N)Oc3c2ccc2[nH]ccc32)cc(Br)c1OC (stereo not given)	13 nM	–	8 nM	19 nM	400 nM
COc1cc(C2C(C#N)=C(N)Oc3c2ccc2ccccc32)cc(OC)c1OC (stereo not given)	67 nM	27 nM	–	–	–
COc1cc(C2C(C#N)=C(N)Oc3c2ccc2ncccc32)cc(Br)c1OC (stereo not given)	140 nM	65 nM	–	–	–

From ChEMBL document CHEMBL1143677, “Discovery of 4-aryl-4H-chromenes as a new series of apoptosis inducers using a cell- and caspase-based high-throughput screening assay. 3. Structure-activity relationships of fused rings at the 7,8-positions” (J Med Chem, 2007)
